Values after ≈ are worked out from the molar mass of the structure shown. Active and inactive are the calls of the source. The rule behind the calls is not given here.
Legend:
Micrococcus luteus = experiment: Antimicrobial activity against Micrococcus luteus ATCC 9343 after 20 hrs; assay type: functional; settings: ATCC 9343, 20 h
Method in brief: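 Micrococcus luteus was grown 20 h at 30 °C with shaking, then pelleted and suspended in saline at 1 × 10^5 cells/mL. It was then mixed 1:10 with Mueller Hinton broth plus compound in DMSO.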

Escherichia coli = experiment: Antimicrobial activity against Escherichia coli NIH-JC2 after 20 hrs; assay type: functional, organism-based
Method in brief: (§1)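 Broth microdilution. Overnight cultures (20 h, 30 °C, shaken) centrifuged and resuspended in saline at 1 × 10^5 cells/mL, diluted 1:10 into medium with sample in DMSO. C. albicans in yeast nitrogen base + 2% glucose, 30 °C. E. coli in Mueller Hinton broth, 37 °C. Growth read as A650 after 20 h. MIC reported.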

Candida albicans = experiment: Antimicrobial activity against Candida albicans IFO1594 after 20 hrs; assay type: functional, organism-based; method in brief: as §1
[1] = Antiinvasive activity against mouse 26-L5 cells after 6 to 8 hrs by matrigel assay; assay type: functional, cell-based
Method in brief: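 Transwell chambers with 8.0-μm polycarbonate filters coated with Matrigel/fibronectin were used. Cells were fixed in methanol and stained with H&E. Non-invaded cells were swabbed off, and cells on the lower surface were counted in five fields per well. IC50 reported.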

[2] = Cytotoxicity against mouse 26-L5 cells after 24 hrs by crystal violet staining assay; assay type: cell-based
Method in brief: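 Colon 26-L5 cells (5 × 10^3/well) were seeded in RPMI with 1% FCS and graded compound concentrations. They were incubated 24 h at 37 °C under 5% CO2, washed with PBS and fixed in 20% formalin. Cells were stained 30 min with crystal violet, the dye was eluted in 30% acetic acid and A590 was read. IC50 reported.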

[3] = Selectivity index, ratio of IC50 for cytotoxicity against mouse 26-L5 cells to IC50 for antiinvasive activity against mouse 26-L5 cells; assay type: toxicity, cell-based; settings: read-out: Ratio IC50

MIC (Micrococcus luteus) | IC50 [1] | SMILES | Activity (Escherichia coli) | Activity (Candida albicans) | IC50 [2] | selectivity ratio [3]
6.25 µg/mL (≈ 9.4 µM) | 0.3 µM | C[C@H](C/C=C/[C@H](C)[C@@H](O)CC1CCC(C)(C2CCC(C)([C@@H](C)O)O2)O1)C[C@@H](C)/C(O)=C/C(=O)[C@@H](C)C[C@@H](C)C[C@H](C)C[C@H](C)C(=O)O (stereo partly specified) | inactive | inactive | 4.5 µM | 15
6.25 µg/mL (≈ 9.2 µM) | 0.0055 µM | CC[C@@H](C[C@@H](C)C[C@H](C)C[C@H](C)C(=O)O)C(=O)/C=C(\O)[C@H](C)C[C@H](C)C/C=C/[C@H](C)[C@@H](O)CC1CCC(C)(C2CCC(C)([C@@H](C)O)O2)O1 (stereo partly specified) | inactive | inactive |  | 73

From ChEMBL document CHEMBL3259673, “Campechic acids A and B: anti-invasive polyether polyketides from a soil-derived Streptomyces” (J Nat Prod, 2014)
